Screening results from PubChem.
CAL PDZ FP-1: blocks peptide binding to human CAL PDZ domain. AID 504414. purified CAL PDZ, TMR-peptide fluorescence polarization, 1 h. Q9HD26. 0.02% of 330,000 active. inhibition, % at 20 µM;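 active means highest replicate inhibition of at least 40%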;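 further: plate controls were DMSO neutral control wells for no effect and unlabeled competitor peptide control wells for full effect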
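System: purified tagged CAL PDZ domain construct (CerCALP). Schedule: 1 h incubation at room temperature before polarization reading. Medium: 25 mM sodium phosphate pH 7.4, 150 mM NaCl, TCEP, IgG, Thesit. Read-out: percent inhibition from loss of millipolarization. Measured by: FP readout, S and P plane fluorescence. Probe or stimulus: fluorescent TMR peptide probe.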
Rce1 inhib: yeast Ras-converting enzyme inhibition | calls only | Q03530 | 0.27% of 290,000 active | yeast membranes, quenched prenylated peptide cleavage fluorescence;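 active means fall in fluorescence gain of 50% or more versus controls, with final raw signal at or below 3038400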;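 further: plate controls were neutral control wells for no effect and wells lacking membranes for full effect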
Target sequence (Q03530 whole entry, looked up): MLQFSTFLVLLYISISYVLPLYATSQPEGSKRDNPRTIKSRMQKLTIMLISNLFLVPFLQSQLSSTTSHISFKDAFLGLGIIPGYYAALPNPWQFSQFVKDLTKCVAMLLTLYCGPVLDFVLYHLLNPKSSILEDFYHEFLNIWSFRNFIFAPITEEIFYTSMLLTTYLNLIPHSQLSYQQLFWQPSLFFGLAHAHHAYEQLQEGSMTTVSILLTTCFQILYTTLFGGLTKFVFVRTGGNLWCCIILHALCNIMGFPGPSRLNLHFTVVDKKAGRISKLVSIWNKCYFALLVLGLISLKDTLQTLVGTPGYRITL
AI-2 QS mod: Vibrio harveyi AI-2 quorum sensing modulation. AID 2094. 0.4% of 300,000 active. Vibrio harveyi JMH597 AI-2 luminescence/OD600 ratio, 9 h; hits give low values; strain lacks LuxN and CqsS sensors; 0 = neutral-control median. activity change, % at 7.5 µM; in the data active means activity change below about -75%, passing the limit was not always enough;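 further: luminescence divided by OD600 gain over 9 h not by final OD600 alone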
CAL PDZ FP-2: inhibitors of human CAL PDZ peptide binding. purified CAL PDZ, TMR-peptide fluorescence polarization, 1 h. inhibition, % at 24.9 µM. 0.92% of 300,000 active;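 active means mean inhibition of at least 30% with at least half of replicates also reaching 30%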;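 further: 0% = DMSO neutral control and 100% = excess unlabeled competitor peptide PRC23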
ARNT TACC3 PPI: disrupts binding between human ARNT and TACC3 | Q9Y6A5 | AlphaScreen His-ARNT PAS-B/GST-TACC3 binding, luminescence; TACC3 fragment carries E629A point mutation | inhibition, % at 9.99 µM | 0.66% of 390,000 active | AID 623870;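 active means mean inhibition of replicates at least 50% and at least half of replicates each reaching 50%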;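 further: 0% = complete ARNT plus TACC3 wells and 100% = ARNT alone without TACC3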
The depositor's hits bear a star; i = inactive; · = no result shown; + = active, no number. Compounds with a hit are over-represented: about 1.7% of the library has one in this group of screens.

SMILES	CAL PDZ FP-1	Rce1 inhib	AI-2 QS mod	CAL PDZ FP-2	ARNT TACC3 PPI
N/C(=N\OC(=O)c1ccccc1Cl)c1cccc([N+](=O)[O-])c1	-1	i	7	-3	1
O=C(O)Cc1ccc(Oc2ncc(C(F)(F)F)cc2Cl)cc1	-1	i	0	-4	·
N#C/C(=C/c1cn[nH]c1-c1ccc(Br)cc1)C(=O)O	-2	i	-2	33*	0
CC(C)NC(=O)CSc1nnc(CNC(=O)OC(C)(C)C)n1C	0	i	·	84*	-5
COCCCNC(=O)c1ccc2c3c(onc13)-c1ccccc1C2=O	0	i	57	·	31*
C[C@@H]1CCCCO[C@H](CN(C)Cc2ccccc2)[C@H](C)CN([C@@H](C)CO)C(=O)c2cc(NC(=O)Cc3ccccc3)ccc2O1	·	·	·	·	2
Cc1c(OC(C)C(=O)NCCN2CCOCC2)ccc2c3c(c(=O)oc12)CCCC3 (centres undefined)	-1	i	34	67*	-3
CC(C)OC(=O)C1Cc2ccccc2CN1S(=O)(=O)c1cccs1 (centres undefined)	0	·	·	-4	-4
Cc1c(C(=O)N2CCCCCC2)nnn1-c1nonc1N	0	i	8	49*	-3
C=CCn1cc(-c2ccccc2)cc(C#N)c1=O	0	+	0	0	-14
O=C(Nc1ccccc1C(F)(F)F)c1ccccc1Br	-1	i	4	-2	-3
CCC1CCCCN1C(=O)CSc1nc(N)cc(=O)[nH]1 (centres undefined)	-1	i	15	1	-1
CCCC#Cc1ccc2c(c1)O[C@H](CN(C)C(=O)C1CC1)[C@H](C)CN([C@H](C)CO)S2(=O)=O	·	·	·	·	50*
Cc1cc(C(=O)NNS(=O)(=O)c2cc(C(=O)O)ccc2Cl)c(C)n1-c1ccccc1	-1	·	·	39*	2
COc1ccccc1Nc1nc(N)nc(CSc2ncccn2)n1	-1	i	12	69*	3
COc1ccc(-c2c(C)nn3c(NC4CCCC4)cc(C)nc23)cc1OC	0	i	14	0	2
O=C(O)c1ccccc1OCCOCCOc1ccccc1C(=O)O	-2	·	·	-2	-2
O=C(CSc1nnc(-c2ccc(O)cc2)o1)Nc1ccccc1	-2	·	·	62*	·
Cc1cccc(C(=O)NCc2ccc(S(N)(=O)=O)cc2)c1[N+](=O)[O-]	0	i	11	46*	-1
COc1ccc(S(=O)(=O)N(C)C[C@H]2OCCCC[C@@H](C)Oc3ccc(NC(=O)C4CCCCC4)cc3C(=O)N([C@@H](C)CO)C[C@H]2C)cc1	·	·	·	·	7
C/C(=N\NC(=O)c1ccc(F)cc1)c1ccccn1	-2	i	13	0	·
COc1ccc(C(=O)O)cc1S(N)(=O)=O	-2	i	21	32*	-4
CC1=C/C(=N\N=C2\NC(=O)C(CC(=O)Nc3ccccc3)S2)CC(C)(C)C1 (centres undefined)	0	i	30	1	3
CCOC(=O)NC(=O)/C(N=Nc1cc(C)cc(C)c1)=C(\C)O	0	i	22	0	-3
Cc1c(N=Nc2ccc(O)cc2)c(=O)n(-c2ccccc2)n1C	0	i	21	2	14
SMILES	CAL PDZ FP-1	Rce1 inhib	AI-2 QS mod	CAL PDZ FP-2	ARNT TACC3 PPI
CO[C@@H]1CN(C)C(=O)c2cc(NC(=O)Nc3cc(F)ccc3F)ccc2OC[C@@H](C)N(C(=O)c2cnccn2)C[C@H]1C	·	·	·	·	3
Cc1cccc(-c2oc3ccccc3c2C#CCCCCO)c1	0	+	6	-1	10
Cn1ncc(Cl)c1C(=O)N/N=C/c1ccccn1	-2	i	24	-4	66*
O=c1[nH]c(=O)n(C2C[C@H](O)[C@@H](CO)O2)cc1C(F)(F)F (some centres undefined)	-2	·	·	-3	-2
O=C(NC1CCCCC1)C(=S)NCCc1ccccc1	-2	i	19	43*	-1
C/C(CCc1ccco1)=N\NC(=O)CNc1cccc2ccccc12	-3	i	-14	4	-15
O=[N+]([O-])c1ccc(Oc2cccc3cccnc23)c([N+](=O)[O-])c1	-1	i	16	1	+
CCCC1CCC(c2ccc(OCC)cc2)=CC1=O (centres undefined)	0	i	21	-3	-1
Nc1nonc1-n1nnc(C(=O)N/N=C/c2cccc(O)c2)c1CN1CCCC1	0	i	6	7	-3
O=C(NCc1ccc(F)cc1)c1nc(-c2cccs2)no1	-3	i	-76*	-3	·
CCOCCc1nnc(NC(=O)CN2C(=O)c3ccccc3C2=O)s1	-1	i	-89*	-4	18
O=C(OCC(=O)N1CCCCCC1)c1ccc[nH]c1=O	-1	·	·	-2	-19
CC(NC(=O)c1ccccc1)C(=O)OCn1nnc2ccccc2c1=O (centres undefined)	-2	·	·	3	·
Nc1cccc2nc3ccccc3cc12	-3	+	11	-3	-1
COc1ccc(/C=N/NC(=O)c2cc[n+]([O-])cc2)cc1	0	i	14	·	0
Cc1ccc(S(=O)(=O)n2nc(C)c(S(=O)(=O)N3CCOCC3)c2C)cc1	1	i	20	-3	-4
COc1cc(NCCCC(C)N)c2ncccc2c1 (centres undefined)	·	i	8	-4	67*
O=c1[nH]c2nc(Cl)nc(Cl)c2[nH]1	-1	·	·	81*	-3
O=C(NNC(=S)NC(=O)c1ccc(F)cc1)c1cccnc1	-2	i	23	-5	6
O=C(Nc1ccc2oc(-c3ccccc3Cl)nc2c1)c1ncn[nH]1	-4	i	99	-7	50*
O=C(Nc1ccc(S(=O)(=O)N2CCOCC2)cc1)c1ccco1	-2	i	22	-4	-1
O=[N+]([O-])c1c(Nc2ccc(O)cc2)cc(Cl)c2nonc12	2	i	-174*	-2	18
O=C(NNC(=S)NC(=O)c1ccccc1[N+](=O)[O-])c1ccc(Cl)cc1Cl	0	i	59	4	5
Cc1c(NC(=O)CSc2ccccc2C(=O)Nc2cccnc2)c(=O)n(-c2ccccc2)n1C	-2	i	13	83*	-3
COc1ccc(O)c(/C=N/NC(=S)Nc2cccc(S(=O)(=O)N(C)C)c2)c1	1	i	-5	-4	65*
SMILES	CAL PDZ FP-1	Rce1 inhib	AI-2 QS mod	CAL PDZ FP-2	ARNT TACC3 PPI
CCc1ccc(NC(=S)NCc2ccccc2)cc1	-1	i	-25	49*	-9
CC(=O)c1sc(NC(=O)CCCc2nc3ccccc3c(=O)[nH]2)nc1-c1ccccc1	-1	·	·	52*	4
O=C(NNC(=O)C1CCN(c2ncccn2)CC1)c1ccc(Cl)cc1	-1	i	24	-4	2
O=C(CN1C(=O)NC(c2ccccc2)(c2ccccc2)C1=O)Nc1ccc2[nH]c(=O)[nH]c2c1	-2	i	27	-1	8
Cc1ccc(C(=O)CCC(=O)OCC(=O)Nc2ccc3[nH]c(=O)[nH]c3c2)cc1	0	i	9	·	0
COc1cc(/C=N/n2c(-c3n[nH]c4c3CCC4)n[nH]c2=S)cc(OC)c1O	-2	i	29	-4	-6
